Results from ChEMBL document CHEMBL1926651, “Design, synthesis, antiviral and cytostatic evaluation of novel isoxazolidine nucleotide analogues with a 1,2,3-triazole linker” (Eur J Med Chem, 2012).
Activity calls are given as the source filed them. The rule behind the calls is not given here.

What was measured:
Human alphaherpesvirus 1 [1] = assay: Antiviral activity against Herpes simplex virus 1 KOS infected in human HEL cells assessed as inhibition of viral plaque formation at 250 uM; format: functional, organism-based
Summary of the method: (§1)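 Confluent host cell monolayers were inoculated with 100 CCID50 of virus in the presence of test compound at serial dilutions (250, 50, 10, … μM). Viral cytopathicity was scored once it reached completion in untreated virus-infected controls.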

[2] = system: Mammalian orthoreovirus 1; assay: Antiviral activity against Reovirus-1 infected in african green monkey Vero cells assessed as inhibition of viral plaque formation at 250 uM; format: functional, organism-based; summary of the method: as §1
[3] = system: Human immunodeficiency virus 2; assay: Antiviral activity against Human immunodeficiency virus 2 infected in human CEM cells assessed as inhibition of virus-induced giant cell formation after 4 days by microscopic analysis; format: functional, organism-based; settings: CCRF-CEM
Summary of the method: (§2)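 CEM cells at about 3 × 10⁵ cells/cm³ were infected with 100 CCID50/mL of HIV-1(IIIB) or HIV-2(ROD), then seeded into wells holding test compound dilutions. After 4 days at 37 °C, virus-induced giant cell formation was scored microscopically.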

[4] = Cytotoxicity against CRFK cells assessed as change in cell morphology up to 100 uM; format: cell-based, Felis catus; settings: cat
Summary of the method: (§3)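 Uninfected host-cell cultures were examined under the microscope. MCC was taken as the lowest compound concentration producing a detectable alteration of normal cell morphology, assessed at concentrations up to 100 μM.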

Human betaherpesvirus 5 [5] = assay: Antiviral activity against Human cytomegalovirus AD169 infected in human HEL cells assessed as inhibition of viral plaque formation at 250 uM; format: functional, organism-based
Human alphaherpesvirus 3 [6] = assay: Antiviral activity against thymidine kinase-deficient Varicella Zoster virus 07/1 infected in human HEL cells assessed as inhibition of viral plaque formation at 250 uM; format: functional, organism-based
Human respirovirus 3 = assay: Antiviral activity against Parainfluenza-3 virus infected in african green monkey Vero cells assessed as inhibition of viral plaque formation at 250 uM; format: functional, organism-based; summary of the method: as §1
Sindbis virus = assay: Antiviral activity against Sindbis virus infected in african green monkey Vero cells assessed as inhibition of viral plaque formation at 250 uM; format: functional, organism-based; summary of the method: as §1
HEL [7] = assay: Cytotoxicity against human HEL cells assessed as change in cell morphology up to 100 uM; format: cell-based; summary of the method: as §3
L1210 = assay: Cytotoxicity against mouse L1210 cells 2 days by coulter counting; format: functional; settings: L1210, 48 h
Summary of the method: (§4)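 Cells were suspended at 300,000–500,000 cells/mL and added 1:1 to compound dilutions. Incubation was at 37 °C, 2 days for L1210 and 3 days for CEM, HeLa and HEL. Cells were counted with a Coulter counter. CC50 is the concentration inhibiting cell proliferation by 50%.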

[8] = system: Human immunodeficiency virus 1; assay: Antiviral activity against Human immunodeficiency virus 1 infected in human CEM cells assessed as inhibition of virus-induced giant cell formation after 4 days by microscopic analysis; format: functional, organism-based; settings: CCRF-CEM; summary of the method: as §2
HeLa [9] = assay: Cytotoxicity against human HeLa cells 3 days by coulter counting; format: functional; settings: 72 h; summary of the method: as §4
Vaccinia virus = assay: Antiviral activity against Vaccinia virus infected in human HEL cells assessed as inhibition of viral plaque formation at 250 uM; format: functional, organism-based; settings: Orthopoxvirus vaccinia; summary of the method: as §1
CCRF-CEM = assay: Cytotoxicity against human CEM cells 3 days by coulter counting; format: functional; settings: 72 h; summary of the method: as §4
Human alphaherpesvirus 2 = assay: Antiviral activity against Herpes simplex virus 2 G infected in human HEL cells assessed as inhibition of viral plaque formation at 250 uM; format: functional, organism-based; settings: strain G
HEL [10] = assay: Cytotoxicity against human HEL cells 3 days by coulter counting; format: functional; settings: 72 h; summary of the method: as §4
Human alphaherpesvirus 1 [11] = assay: Antiviral activity against thymidine kinase-deficient acv-resistant Herpes simplex virus 1 KOS infected in human HEL cells assessed as inhibition of viral plaque formation at 250 uM; format: functional, organism-based
[12] = system: Respiratory syncytial virus; assay: Antiviral activity against Respiratory syncytial virus infected in human HeLa cells assessed as inhibition of viral plaque formation at 250 uM; format: functional, organism-based; summary of the method: as §1
Coxsackievirus B4 [13] = assay: Antiviral activity against Coxsackievirus B4 infected in human HeLa cells assessed as inhibition of viral plaque formation at 250 uM; format: functional, organism-based; summary of the method: as §1
[14] = system: Vesicular stomatitis virus; assay: Antiviral activity against Vesicular stomatitis virus infected in human Hela cells assessed as inhibition of viral plaque formation at 250 uM; format: functional, organism-based
Coxsackievirus B4 [15] = assay: Antiviral activity against Coxsackievirus B4 infected in african green monkey Vero cells assessed as inhibition of viral plaque formation at 250 uM; format: functional, organism-based; summary of the method: as §1
Vero = assay: Cytotoxicity against african green monkey Vero cells assessed as change in cell morphology up to 100 uM; format: cell-based; settings: chlorocebus sabaeus; summary of the method: as §3
MDCK = assay: Cytotoxicity against MDCK cells assessed as change in cell morphology up to 100 uM; format: cell-based, Canis lupus familiaris; settings: dog; summary of the method: as §3
HeLa [16] = assay: Cytotoxicity against human HeLa cells assessed as change in cell morphology up to 100 uM; format: cell-based; summary of the method: as §3
Feline coronavirus = assay: Antiviral activity against Feline coronavirus infected in CrFK cells assessed as inhibition of viral plaque formation at 250 uM; format: functional, organism-based; summary of the method: as §1
Felid alphaherpesvirus 1 = assay: Antiviral activity against Felid herpesvirus 1 infected in CrFK cells assessed as inhibition of viral plaque formation at 250 uM; format: functional, organism-based; summary of the method: as §1
[17] = system: Vesicular stomatitis virus; assay: Antiviral activity against Vesicular stomatitis virus infected in human HEL cells assessed as inhibition of viral plaque formation at 250 uM; format: functional, organism-based; summary of the method: as §1
Human alphaherpesvirus 3 [18] = assay: Antiviral activity against thymidine kinase-positive Varicella Zoster virus Oka infected in human HEL cells assessed as inhibition of viral plaque formation at 250 uM; format: functional, cell-based; settings: strain Oka vaccine
Punta Toro virus = assay: Antiviral activity against Punta Toro virus infected in african green monkey Vero cells assessed as inhibition of viral plaque formation at 250 uM; format: functional, organism-based
Human betaherpesvirus 5 [19] = assay: Antiviral activity against Human cytomegalovirus Davis infected in human HEL cells assessed as inhibition of viral plaque formation at 250 uM; format: functional, organism-based

| SMILES | Activity (Human alphaherpesvirus 1 [1]) | Activity [2] | Activity [3] | Activity (Human betaherpesvirus 5 [5]) | Activity (Human alphaherpesvirus 3 [6]) | Activity (Human respirovirus 3) | Activity (Sindbis virus) | CC50 (L1210) [µM] | Activity [8] | CC50 (HeLa [9]) [µM] | Activity (Vaccinia virus) | CC50 (CCRF-CEM) [µM] | Activity (Human alphaherpesvirus 2) | CC50 (HEL [10]) [µM] | Activity (Human alphaherpesvirus 1 [11]) | Activity [12] | Activity (Coxsackievirus B4 [13]) | Activity [14] | Activity (Coxsackievirus B4 [15]) | Activity (Feline coronavirus) | also measured |
| --- | --- | --- | --- | --- | --- | --- | --- | --- | --- | --- | --- | --- | --- | --- | --- | --- | --- | --- | --- | --- | --- |
| CCOP(=O)(OCC)[C@@H]1C[C@@H](n2cc(-c3cccc(F)c3)nn2)ON1C (racemic) | inactive | inactive | inactive | inactive | inactive | inactive | inactive | ≥ 250 | inactive | ≥ 250 | inactive | > 250 | inactive | 40 | inactive | inactive | inactive | inactive | inactive | inactive | Activity [4]: Non-toxic; Activity (HEL [7]): Non-toxic; Activity (Vero): Non-toxic; Activity (MDCK): Non-toxic; Activity (HeLa [16]): Non-toxic; Activity (Felid alphaherpesvirus 1): inactive; Activity [17]: inactive; Activity (Human alphaherpesvirus 3 [18]): inactive; Activity (Punta Toro virus): inactive; Activity (Human betaherpesvirus 5 [19]): inactive |
| CCOP(=O)(OCC)[C@@H]1C[C@@H](n2cc(-c3ccccn3)nn2)ON1C (racemic) | inactive | inactive | inactive | inactive | inactive | inactive | inactive | ≥ 250 | inactive | > 250 | inactive | > 250 | inactive | 62 | inactive | inactive | inactive | inactive | inactive | inactive | Activity [4]: Non-toxic; Activity (HEL [7]): Non-toxic; Activity (Vero): Non-toxic; Activity (MDCK): Non-toxic; Activity (HeLa [16]): Non-toxic; Activity (Felid alphaherpesvirus 1): inactive; Activity [17]: inactive; Activity (Human alphaherpesvirus 3 [18]): inactive; Activity (Punta Toro virus): inactive; Activity (Human betaherpesvirus 5 [19]): inactive |
| CCOP(=O)(OCC)[C@@H]1C[C@H](n2cc(-c3ccccc3)nn2)ON1C (relative stereo) | inactive | inactive | inactive | inactive | inactive | inactive | inactive | 172 | inactive | > 250 | inactive | > 250 | inactive | 54 | inactive | inactive | inactive | inactive | inactive | inactive | Activity [4]: Non-toxic; Activity (HEL [7]): Non-toxic; Activity (Vero): Non-toxic; Activity (MDCK): Non-toxic; Activity (HeLa [16]): Non-toxic; Activity (Felid alphaherpesvirus 1): inactive; Activity [17]: inactive; Activity (Human alphaherpesvirus 3 [18]): inactive; Activity (Punta Toro virus): inactive; Activity (Human betaherpesvirus 5 [19]): inactive |
| CCOP(=O)(OCC)[C@@H]1C[C@@H](n2cc(-c3ccc(F)cc3F)nn2)ON1C (racemic) | inactive | inactive | inactive | inactive | inactive | inactive | inactive | 131 | inactive | 162 | inactive | ≥ 250 | inactive | 59 | inactive | inactive | inactive | inactive | inactive | inactive | Activity [4]: Non-toxic; Activity (HEL [7]): Non-toxic; Activity (Vero): Non-toxic; Activity (MDCK): Non-toxic; Activity (HeLa [16]): Non-toxic; Activity (Felid alphaherpesvirus 1): inactive; Activity [17]: inactive; Activity (Human alphaherpesvirus 3 [18]): inactive; Activity (Punta Toro virus): inactive; Activity (Human betaherpesvirus 5 [19]): inactive |
| CCOP(=O)(OCC)[C@@H]1C[C@@H](n2cc(-c3ccccc3)nn2)ON1C (racemic) | inactive | inactive | inactive | inactive | inactive | inactive | inactive | > 250 | inactive | > 250 | inactive | > 250 | inactive | 40 | inactive | inactive | inactive | inactive | inactive | inactive | Activity [4]: Non-toxic; Activity (HEL [7]): Non-toxic; Activity (Vero): Non-toxic; Activity (MDCK): Non-toxic; Activity (HeLa [16]): Non-toxic; Activity (Felid alphaherpesvirus 1): inactive; Activity [17]: inactive; Activity (Human alphaherpesvirus 3 [18]): inactive; Activity (Punta Toro virus): inactive; Activity (Human betaherpesvirus 5 [19]): inactive |
| CCOP(=O)(OCC)[C@@H]1C[C@H](n2cc(Cn3cnc4c(N)ncnc43)nn2)ON1C (relative stereo) | inactive | inactive | inactive | inactive | inactive | inactive | inactive | 147 | inactive | ≥ 250 | inactive | > 250 | inactive | > 100 | inactive | inactive | inactive | inactive | inactive | inactive | Activity (Felid alphaherpesvirus 1): inactive; Activity [17]: inactive; Activity (Human alphaherpesvirus 3 [18]): inactive; Activity (Punta Toro virus): inactive; Activity (Human betaherpesvirus 5 [19]): inactive |
| CCOP(=O)(OCC)[C@@H]1C[C@H](n2cc(Cn3cc(C)c(=O)[nH]c3=O)nn2)ON1C (racemic) | inactive | inactive | inactive | inactive | inactive | inactive | inactive | 280 | inactive | > 250 | inactive | > 250 | inactive | > 100 | inactive | inactive | inactive | inactive | inactive | inactive | Activity (Felid alphaherpesvirus 1): inactive; Activity [17]: inactive; Activity (Human alphaherpesvirus 3 [18]): inactive; Activity (Punta Toro virus): inactive; Activity (Human betaherpesvirus 5 [19]): inactive |
